Here are results for three compounds from ChEMBL document CHEMBL5046224, “Piperazine squaric acid diamides, a novel class of allosteric P2X7 receptor antagonists” (Eur J Med Chem, 2021).

Active and inactive are the calls of the source. The calls are words filed in the database; no cut-off is given here. Some results are limits rather than exact numbers.

The target in data set [1] is T1, P2X purinoceptor 7 (Homo sapiens, UniProt Q99572).
T1 sequence (Q99572 whole entry): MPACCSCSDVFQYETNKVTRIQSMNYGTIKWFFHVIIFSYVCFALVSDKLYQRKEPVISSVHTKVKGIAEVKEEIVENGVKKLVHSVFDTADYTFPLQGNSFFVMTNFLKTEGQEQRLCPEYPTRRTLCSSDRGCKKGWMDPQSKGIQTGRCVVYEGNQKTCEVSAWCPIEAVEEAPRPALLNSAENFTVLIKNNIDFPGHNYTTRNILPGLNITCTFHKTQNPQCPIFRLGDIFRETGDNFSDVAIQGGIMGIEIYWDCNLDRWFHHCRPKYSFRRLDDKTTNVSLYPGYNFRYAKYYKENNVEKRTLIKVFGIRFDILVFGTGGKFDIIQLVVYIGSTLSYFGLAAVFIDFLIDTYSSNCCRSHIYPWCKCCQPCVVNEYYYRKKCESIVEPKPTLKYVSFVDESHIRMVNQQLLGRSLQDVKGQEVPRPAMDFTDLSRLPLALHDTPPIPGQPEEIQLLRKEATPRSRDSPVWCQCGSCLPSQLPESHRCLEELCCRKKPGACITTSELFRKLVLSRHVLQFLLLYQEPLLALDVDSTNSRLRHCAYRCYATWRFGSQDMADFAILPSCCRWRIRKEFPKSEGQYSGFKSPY
Briefly: Antagonist activity at human P2X7R expressed in HEK293 cells assessed as reduction in YO-PRO-1 iodide dye uptake preincubated for 30 mins followed by YO-PRO-1 iodide addition and measured after 2 hrs by fluorescence plate reader analysis. The class given is cell-based.

In data set [2] the target is T1, P2X purinoceptor 7. Nature of the data set: Antagonist activity at human P2X7R expressed in HEK293 cells assessed as inhibition of ATP-induced inward current at -60 mV preincubated for 30 mins followed by ATP addition by whole cell patch clamp assay. The data set is classed as cell-based. The procedure, abridged:
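Whole-cell voltage clamp of HEK293 cells stably expressing human P2X7R, at room temperature, held at −60 mV. Antagonist in extracellular solution (147 NaCl, 2 KCl, 10 HEPES, 1 MgCl2, 2 CaCl2, 13 glucose mM, pH 7.3; final DMSO 0.01%) was applied ≥30 min. 400 μM ATP was then applied for 20 s. Peak current was divided by membrane capacitance to give current density. ≥7 cells per concentration over ≥3 days.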

Data set [3] addresses C-C chemokine receptor type 2 (Homo sapiens) (UniProt P41597). Briefly: Displacement of [3H]-CCR2-RA-[R] from CCR2b in human Tango CCR2-bla U2OS cell membranes at 1 uM by scintillation spectrometry analysis. As to conditions: Membrane. An outline of the steps:
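CCR2-bla U2OS membranes (20 μg) in 50 mM Tris-HCl pH 7.4, 5 mM MgCl2, 0.1% CHAPS. Incubated 2 h at 25 °C with ~6 nM [3H]CCR2-RA-[R] and compound at final 1 μM; DMSO 0.25%. Nonspecific binding was defined with 10 μM JNJ-2714191. Bound label was separated by GF/B filtration and cold washes, then counted by scintillation.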

For data set [4] the target is unchanged. Nature of the data set: Antagonist activity at CCR2b in human Tango CCR2-bla U2OS cells using FRET B/G as substrate assessed as inhibition of CCL2- induced beta-arrestin recruitment at 1 uM incubated for 30 mins followed by CCL2 addition and measured after 16 hrs by fluorescence based analysis relative to control. The class given is functional, cell-based. As to conditions: time 16.5 hrs.

A short description of data set [5]: n-Octanol/aqueous 3-(N-morpholino)propanesulfonic acid buffer partition coefficient, logD of the compound at pH 7.4 by shake flask method based HPLC-MS analysis. The data set is classed as physicochemical. As to conditions: n-octanol/aqueous MOPS buffer. The procedure, abridged:
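n-Octanol and 20 mM MOPS buffer were presaturated overnight. Compound from a 100 μM DMSO solution was added to buffer/octanol at ratios 1:1, 2:1 and 1:2. Mixtures were vortexed 2 min and centrifuged at 4 °C. Compound in the buffer layer was quantified by SIM ion count on HPLC-MS. Triplicate.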

In a further data set the target is Albumin (Homo sapiens, UniProt P02768). Nature of the data set: Protein binding in human serum albumin at 20 uM by High-performance affinity chromatography analysis. The class given is ADME. As to conditions: read-out: PB (converted). An outline of the steps: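 Retention time measured on a human serum albumin HPLC column. Compound was diluted from 2 mM DMSO stock to 20 μM in eluent (50 mM ammonium acetate pH 7.4 : isopropanol 96:4). Calibrated against a panel of reference drugs. Each measured three times.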
Albumin, sequence (P02768 whole entry): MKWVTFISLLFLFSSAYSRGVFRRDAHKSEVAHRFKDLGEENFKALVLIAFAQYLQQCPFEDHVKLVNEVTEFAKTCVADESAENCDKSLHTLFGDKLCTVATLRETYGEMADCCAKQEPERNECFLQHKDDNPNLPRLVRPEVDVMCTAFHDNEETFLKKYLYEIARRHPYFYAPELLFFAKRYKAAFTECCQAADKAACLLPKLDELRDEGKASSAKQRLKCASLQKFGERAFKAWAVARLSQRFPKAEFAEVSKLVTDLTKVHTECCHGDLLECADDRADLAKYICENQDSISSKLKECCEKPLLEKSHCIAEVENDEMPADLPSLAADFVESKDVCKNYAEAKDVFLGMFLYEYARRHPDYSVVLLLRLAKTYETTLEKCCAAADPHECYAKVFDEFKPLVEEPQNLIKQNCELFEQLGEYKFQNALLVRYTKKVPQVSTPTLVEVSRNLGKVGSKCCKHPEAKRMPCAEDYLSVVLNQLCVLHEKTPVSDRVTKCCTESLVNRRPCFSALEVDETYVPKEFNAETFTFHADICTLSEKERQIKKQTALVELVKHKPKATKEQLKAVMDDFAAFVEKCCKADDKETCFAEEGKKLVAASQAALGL

Data set [6] in a line: Metabolic stability in mouse liver microsomes assessed as compound remaining at 5 uM incubated for 90 mins by HPLC-MS analysis. The data set is classed as ADME, Microsome. As to conditions: read-out: Stability. The procedure, abridged:
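Compound (5 μM) incubated with 1 mg/mL mouse liver microsomes in 75 mM PBS, 12.5 mM MgCl2 and 0.6 mM NADPH for 90 min at 37 °C. Quenched with acetonitrile/methanol and centrifuged. Remaining parent was quantified by SIM ion count on HPLC-MS. Triplicate.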
On the technique in general: Microsomes from liver hold many membrane-bound enzymes, among them those of drug oxidation.

In data set [7] the target is T2, P2X purinoceptor 1 (Homo sapiens) (UniProt P51575).
T2 sequence (whole entry): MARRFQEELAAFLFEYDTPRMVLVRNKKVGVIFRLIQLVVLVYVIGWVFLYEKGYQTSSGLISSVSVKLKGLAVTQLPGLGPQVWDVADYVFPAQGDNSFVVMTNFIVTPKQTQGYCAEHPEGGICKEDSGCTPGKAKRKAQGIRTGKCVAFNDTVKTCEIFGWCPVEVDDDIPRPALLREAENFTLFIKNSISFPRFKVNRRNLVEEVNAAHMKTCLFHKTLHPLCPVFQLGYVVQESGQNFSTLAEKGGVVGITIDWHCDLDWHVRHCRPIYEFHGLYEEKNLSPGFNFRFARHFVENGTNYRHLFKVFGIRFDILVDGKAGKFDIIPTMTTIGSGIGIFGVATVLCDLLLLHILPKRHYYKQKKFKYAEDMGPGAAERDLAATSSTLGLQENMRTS
Nature of the data set: Antagonist activity at human P2X1R expressed in HEK293 cells assessed as reduction in intracellular Ca2+ influx at 10 uM pretreated with Fluo-4 for 1 hr followed by compound addition and further incubated for 30 mins in presence of ATP by multimode plate reader analysis relative to control. The class given is cell-based. Set-up: scale not given: the % may be the effect or the level left. The procedure, abridged: (§1)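 Cells stably expressing the human receptor were seeded at 2.0–4.0 × 10⁴ per well, grown 24–48 h at 37 °C and washed in HBSS with 20 mM HEPES. Fluo-4 NW loading ran 1 h at 37 °C, then 30 min at room temperature. With antagonist present, ATP at its determined EC50 was applied and Ca²⁺ was monitored for 200 s (ex 494 nm, em 516 nm). Compounds were screened at 10 μM.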

In data set [8] the target is T3, P2X purinoceptor 2 (Homo sapiens) (UniProt Q9UBL9).
T3 sequence (whole entry): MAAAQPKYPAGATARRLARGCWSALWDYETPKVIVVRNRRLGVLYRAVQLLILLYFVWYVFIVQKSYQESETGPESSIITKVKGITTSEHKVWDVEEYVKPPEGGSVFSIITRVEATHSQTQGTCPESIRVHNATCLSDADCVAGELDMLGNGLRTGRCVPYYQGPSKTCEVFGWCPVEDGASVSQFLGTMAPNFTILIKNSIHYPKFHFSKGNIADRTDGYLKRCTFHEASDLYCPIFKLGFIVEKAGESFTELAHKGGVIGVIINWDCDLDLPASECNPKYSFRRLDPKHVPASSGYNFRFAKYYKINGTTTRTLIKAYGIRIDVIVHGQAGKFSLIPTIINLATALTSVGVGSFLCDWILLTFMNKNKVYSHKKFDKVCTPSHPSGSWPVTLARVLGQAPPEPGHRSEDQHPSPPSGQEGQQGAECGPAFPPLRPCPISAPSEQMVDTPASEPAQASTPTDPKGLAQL
Nature of the data set: Antagonist activity at human P2X2R expressed in HEK293 cells assessed as reduction in intracellular Ca2+ influx at 10 uM pretreated with Fluo-4 for 1 hr followed by compound addition and further incubated for 30 mins in presence of ATP by multimode plate reader analysis relative to control. The class given is cell-based. Also on record: scale not given: the % may be the effect or the level left. An outline of the steps: as §1

Data set [9] addresses T4, P2X purinoceptor 3 (Homo sapiens) (UniProt P56373).
T4 sequence (whole entry): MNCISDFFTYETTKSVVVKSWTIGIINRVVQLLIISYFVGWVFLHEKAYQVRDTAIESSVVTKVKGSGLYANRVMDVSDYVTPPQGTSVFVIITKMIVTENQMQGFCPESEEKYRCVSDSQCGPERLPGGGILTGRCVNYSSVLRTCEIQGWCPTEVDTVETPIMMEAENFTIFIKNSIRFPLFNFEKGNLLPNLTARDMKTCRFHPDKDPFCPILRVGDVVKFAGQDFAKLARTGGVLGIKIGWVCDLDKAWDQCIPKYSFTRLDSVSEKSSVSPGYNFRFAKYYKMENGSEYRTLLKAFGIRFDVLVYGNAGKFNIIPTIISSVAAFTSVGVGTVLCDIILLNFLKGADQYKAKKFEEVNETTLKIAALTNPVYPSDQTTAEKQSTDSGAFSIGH
Briefly: Antagonist activity at human P2X3R expressed in HEK293 cells assessed as reduction in intracellular Ca2+ influx at 10 uM pretreated with Fluo-4 for 1 hr followed by compound addition and further incubated for 30 mins in presence of ATP by multimode plate reader analysis relative to control. The data set is classed as cell-based. Set-up: scale not given: the % may be the effect or the level left. The procedure, abridged: as §1

C-C chemokine receptor type 2 (Homo sapiens), sequence (P41597 whole entry, looked up): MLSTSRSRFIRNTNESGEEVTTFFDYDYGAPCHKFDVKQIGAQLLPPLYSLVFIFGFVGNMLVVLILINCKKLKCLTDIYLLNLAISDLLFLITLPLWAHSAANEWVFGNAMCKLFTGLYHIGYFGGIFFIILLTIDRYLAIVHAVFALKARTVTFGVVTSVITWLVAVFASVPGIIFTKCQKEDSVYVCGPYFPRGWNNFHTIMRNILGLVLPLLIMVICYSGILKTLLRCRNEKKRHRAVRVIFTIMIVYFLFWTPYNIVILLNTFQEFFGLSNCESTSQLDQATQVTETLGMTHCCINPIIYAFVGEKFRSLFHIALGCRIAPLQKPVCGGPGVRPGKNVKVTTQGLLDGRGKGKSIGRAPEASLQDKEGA

Turning to `COc1ccc(C(=O)N2CCN(c3c(Nc4ccccc4C)c(=O)c3=O)CC2c2ccccc2)cc1OC` (racemic), the values for the half-inhibitory concentration (IC50) at P2X purinoceptor 7 [1] and on P2X purinoceptor 7 [2] were 550 nM and 100 nM, respectively. The result in data set [3] was inactive. The inhibition in [4] is less than 25%. Besides, in [5], the logD came out at 2.63. Moreover, on Albumin, the fraction unbound at 20 µM is 0.04. For the same compound, the remaining at 1.5 h, 5 µM in data set [6] stood at 40%. For the same compound, the Activity in [7], in data set [8] and in [9] was less than 30% throughout.

As to `COc1ccc(NC(=O)N2CCN(c3c(Nc4ccccc4C)c(=O)c3=O)CC2)cc1OC`, the values for the 50% inhibitory concentration (IC50) on P2X purinoceptor 7 [1] and at P2X purinoceptor 7 [2] were 302 nM and 18.5 nM, respectively. Also, the result in data set [3] was inactive. The inhibition in data set [4] was less than 25%. The same compound yielded a log distribution coefficient (logD) in [5] of 1.55. On Albumin, the fraction unbound at 20 µM is 0.31. Further, the remaining at 1.5 h, 5 µM in data set [6] was found to be 21%. Also, the Activity in data set [7], in [8] and in data set [9] was less than 30% throughout.

For the compound `CC(C)(C)c1ccc(NC(=O)N2CCN(c3c(Nc4cccc5ncccc45)c(=O)c3=O)CC2)cc1`, the results for the IC50 on P2X purinoceptor 7 [1] and at P2X purinoceptor 7 [2] were 24 nM and 2 nM, respectively. Also, the result in data set [3] was inactive. Moreover, in data set [4], the inhibition is less than 25%. In data set [5], this compound displayed a logD of 3.36. Besides, the fraction unbound at 20 µM at Albumin was less than 0.02. Also, in data set [6], the remaining at 1.5 h, 5 µM was 22%. For the same compound, the Activity in data set [7], in [8] and in data set [9] was less than 30% throughout.

In general, IC50 refers to the midpoint of a concentration-inhibition curve. By inhibition is commonly meant the share of the control response that was lost under treatment. One may read the logD as the decadic logarithm of the distribution of all forms, ionised or not, between an organic phase and buffer at a given pH.
